Measurements from article PMC3790647 (Clinical cancer research : an official journal of the …, 2013).
Marks after values point to notes of the source that are not given here.

How the values were obtained:
[1] = test system: patients with advanced solid tumors; assay: Safety and tolerability, first-in-human dose escalation; format: in vivo
How it was run: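 Open-label 3+3 escalation: oral once-daily dosing on days 1–5 every 14 days at 100, 200, 400, 600 and 800 mg, with 3–6 patients per level and 4 cycles. Adverse events were graded by NCI-CTC-AE v3.0 from first dose to 30 days after last dose. DLTs were assessed over the first 14 days. Evaluable patients had five consecutive doses plus safety evaluations over nine days.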

[2] = Plasma pharmacokinetics of resminostat in patients; format: in vivo, human; details: for half-life / AUC / AUC(0-inf) / Tmax / Cmax: human, plasma
How it was run: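 Oral capsules (100–800 mg) were taken once daily within 30 min after a light meal with 240 ml water, with a 1 h post-dose fast on PK days. Day 1 blood was drawn pre-dose to 24 h (15 min–10 h series plus 24 h); days 5 and 47, pre-dose to 8 h. Samples (2 ml EDTA) were kept on ice, spun 10 min at 2700 × g at 4°C, and plasma stored at −80°C. Analysis used validated HPLC-MS/MS and non-compartmental (extravascular) analysis, with AUC0-∞, Cmax and t½ log-transformed.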

HeLa cells = details: ref Investigator’s Brochure, version 5, 2010; cited from earlier work
[3] = test system: rodent and human cancer cell lines; details: large variety of cell lines; ref Investigator’s Brochure, version 5, 2010; cited from earlier work
[4] = first 4 treatment cycles, 68 cycles

SMILES: CN(C)Cc1ccc(S(=O)(=O)n2ccc(/C=C/C(=O)NO)c2)cc1 [resminostat]
- Hypermagnesemia, patients ([1]; all grades, N=19): 26%
- Hypokalemia, patients ([1]; all grades, N=19): 58%
- Hyponatremia, patients ([1]; all grades, N=19): 58%
- Lymphopenia, patients ([1]; all grades, N=19): 89%
- Neutropenia, patients ([1]; all grades, N=19): 21%
- Grade 1-2 dysgeusia, patients ([1]; all patients (N=19)): 21%
- Patients with SAEs unrelated to treatment ([1]; all patients (N=19)): 37%
- Patients with treatment-related SAE ([1]; all patients (N=19)): 11%
- Treatment-related anorexia, irrespective of grade, patients ([1]; all patients (N=19)): 26%
- Treatment-related fatigue, irrespective of grade, patients ([1]; all patients (N=19)): 42%
- Treatment-related nausea, irrespective of grade, patients ([1]; all patients (N=19)): 68%
- Treatment-related vomiting, irrespective of grade, patients ([1]; all patients (N=19)): 37%
- Number of treatment-related serious adverse events (SAE) ([1]; all patients (N=19), both patients in 800 mg cohort): 3
- Anorexia, irrespective of causality and grade, share of administered cycles [1, 4]: 31%
- Fatigue, irrespective of causality and grade, share of administered cycles [1, 4]: 40%
- Grade 3 fatigue, number of treatment cycles [1, 4]: 3 treatment cycles
- Nausea, irrespective of causality and grade, share of administered cycles [1, 4]: 60%
- Hypokalemia, patients ([1]; grade 1, N=19): 47%
- Hyponatremia, patients ([1]; grade 1, N=19): 47%
- Leukopenia, patients ([1]; grade 1-2, N=19): 37%
- Thrombocytopenia, patients ([1]; grade 1-2, N=19): 37%
- Anemia regardless of causality, patients ([1]; grade 2, N=19): 47%
- Lymphopenia, patients ([1]; grade 2, N=19): 42%
- Anemia regardless of causality, patients ([1]; grade 3, N=19): 11%
- GGT elevation, patients ([1]; grade 3, N=19): 11%
- Hypokalemia, patients ([1]; grade 3, N=19): 11%
- Hyponatremia, patients ([1]; grade 3, N=19): 11%
- Lymphopenia, patients ([1]; grade 3, N=19): 21%
- Maximum tolerated dose (MTD) ([1]; once-daily days 1-5 every 14 days, up to 800 mg): not reached
- Recommended phase II dose (RP2D) ([1]; orally once-daily on days 1-5 every 14 days): 600 mg
- Change in AUC and Cmax between treatment days 1 and 5 ([2]; all studied dose levels): no significant change
- Time at which peak plasma concentration Cmax was attained, median value ([2]; day 1, single dosing, all doses): 2 h
- Clearance ([2]; day 1, single oral administration, 100 mg, N=3, geometric mean (68% range), free-base): 80900 (51600, 127000) mL/h
- Clearance ([2]; day 1, single oral administration, 200 mg, N=3, geometric mean (68% range), free-base): 53800 (45000, 64300) mL/h
- Clearance ([2]; day 1, single oral administration, 400 mg, N=3, geometric mean (68% range), free-base): 52500 (50600, 54400) mL/h
- Clearance ([2]; day 1, single oral administration, 600 mg, N=3, geometric mean (68% range), free-base): 41400 (32200, 53300) mL/h
- Clearance ([2]; day 1, single oral administration, 800 mg, N=7, geometric mean (68% range), free-base): 37700 (29500, 48200) mL/h
- Clearance ([2]; day 5, multiple oral administration, 100 mg, N=3, geometric mean (68% range), free-base): 75100 (51000, 110000) mL/h
- Clearance ([2]; day 5, multiple oral administration, 200 mg, N=3, geometric mean (68% range), free-base): 59500 (45500, 77800) mL/h
- Clearance ([2]; day 5, multiple oral administration, 400 mg, N=3, geometric mean (68% range), free-base): 49300 (39900, 61000) mL/h
- Clearance ([2]; day 5, multiple oral administration, 600 mg, n = 2, geometric mean (68% range), free-base): 31100 (27100, 35600)^b mL/h
- Clearance ([2]; day 5, multiple oral administration, 800 mg, N=6, geometric mean (68% range), free-base): 41200 (29900, 56800) mL/h
- half-life ([2]; oral, Terminal plasma elimination half-life, range, day 1, all doses): 2.35 to 4.41 h
- AUC ([2]; po, 100 mg): 1330 ng·h/mL
- AUC(0-inf) ([2]; po, 100 mg): 1240 ng·h/mL
- Tmax ([2]; po, 100 mg): 2 h
- Cmax ([2]; po, 100 mg, day 1, single oral administration, 100 mg, N=3, geometric mean (68% range), free-base): 487 ng/mL
- Cmax ([2]; po, 100 mg, day 5, multiple oral administration, 100 mg, N=3, geometric mean (68% range), free-base): 373 ng/mL
- half-life ([2]; po, 100 mg, Half-life, day 1, single oral administration, 100 mg, N=3, geometric mean (68% range), free-base): 3.77 h
- AUC ([2]; po, 200 mg): 3360 ng·h/mL
- AUC(0-inf) ([2]; po, 200 mg): 3720 ng·h/mL
- Tmax ([2]; po, 200 mg): 2 h
- Cmax ([2]; po, 200 mg, day 1, single oral administration, 200 mg, N=3, geometric mean (68% range), free-base): 1470 ng/mL
- Cmax ([2]; po, 200 mg, day 5, multiple oral administration, 200 mg, N=3, geometric mean (68% range), free-base): 1060 ng/mL
- half-life ([2]; po, 200 mg, Half-life, day 1, single oral administration, 200 mg, N=3, geometric mean (68% range), free-base): 3.12 h
- AUC ([2]; po, 400 mg): 8110 ng·h/mL
- AUC(0-inf) ([2]; po, 400 mg): 7630 ng·h/mL
- Tmax ([2]; po, 400 mg): 2.5 h
- Cmax ([2]; po, 400 mg, day 1, single oral administration, 400 mg, N=3, geometric mean (68% range), free-base): 2160 ng/mL
- Cmax ([2]; po, 400 mg, day 5, multiple oral administration, 400 mg, N=3, geometric mean (68% range), free-base): 2270 ng/mL
- half-life ([2]; po, 400 mg, Half-life, day 1, single oral administration, 400 mg, N=3, geometric mean (68% range), free-base): 3.44 h
- AUC ([2]; po, 600 mg): 19300 ng·h/mL
- AUC(0-inf) ([2]; po, 600 mg): 14500 ng·h/mL
- Tmax ([2]; po, 600 mg): 2.5 h
- Cmax ([2]; po, 600 mg, day 1, single oral administration, 600 mg, N=3, geometric mean (68% range), free-base): 4100 ng/mL
- Cmax ([2]; po, 600 mg, day 5, multiple oral administration, 600 mg, N=3, geometric mean (68% range), free-base): 3000 ng/mL
- half-life ([2]; po, 600 mg, Half-life, day 1, single oral administration, 600 mg, N=3, geometric mean (68% range), free-base): 2.84 h
- AUC ([2]; po, 800 mg): 19400 ng·h/mL
- AUC(0-inf) ([2]; po, 800 mg): 21200 ng·h/mL
- Tmax ([2]; po, 800 mg): 1.75 h
- Cmax ([2]; po, 800 mg, day 1, single oral administration, 800 mg, N=7, geometric mean (68% range), free-base): 4970 ng/mL
- Cmax ([2]; po, 800 mg, day 5, multiple oral administration, 800 mg, N=6, geometric mean (68% range), free-base): 4510 ng/mL
- half-life ([2]; po, 800 mg, Half-life, day 1, single oral administration, 800 mg, N=7, geometric mean (68% range), free-base): 2.81 h
- Oral bioavailability (judged from plasma exposure) ([2]; patients, oral capsules): good oral bioavailability
- Induction of histone H3 hyperacetylation and endogenous p21waf1 (HeLa cells): dose-dependent induction
- Concentrations that inhibit proliferation [3]: sub-to-low micromolar
